Assay results: ChEMBL document CHEMBL5724801, “EUbOPEN Chemogenomics Library - Multiplex” (2024)
Several values for one entry are separate records, joined by “and”; a condition that tells them apart may be missing. Equal values may be shown once.

Test system: U2OS
Assay: Multiplex assay against U2OS
Assay type: toxicity, cell-based
Settings: human
Outline: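 On a CQ1 microscope at 37°C and 5% CO2, live cells were imaged after compound addition. They had been stained at seeding with Hoechst33342, BioTracker Green Microtubule Cytoskeleton Dye, MitoTracker Red and Annexin V Alexa Fluor 680. CellPathfinder machine-learning gating assigned cells to Hoechst high-intensity objects or normal cells, normal cells to healthy, pyknosed or fragmented nuclei, and pyknosed cells to mitotic or apoptotic. Tubulin, mitochondrial-mass and membrane-permeability phenotypes are per cents of healthy-nucleus cells.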

[1] = 12 h, 1 µM, compound concentration 1 uM
[2] = 12 h, 10 µM, compound concentration 10 uM
[3] = 24 h, 1 µM, compound concentration 1 uM
[4] = 24 h, 10 µM, compound concentration 10 uM
[5] = 48 h, 1 µM, compound concentration 1 uM
[6] = 48 h, 10 µM, compound concentration 10 uM

O=C(Nc1c[nH]nc1-c1nc2cc(CN3CCOCC3)ccc2[nH]1)NC1CC1 [AT-9283]
Population Apoptotic (%) [1]: 27.91% and 52.63% | Population Fragmented Nuclei (%) [1]: 2.75% and 2.61% | Population Healthy Nuclei (%) [1]: 85.4% and 84.97% | Population Hoechst High Intensity Objects (%) [1]: 0% | Population Membrane Permeable-Phenotype (%) [1]: 0.65% and 3.85% | Population Mitochondria Different-Phenotype (%) [1]: 0.32% and 9.23% | Population Mitotic Cells (%) [1]: 72.09% and 47.37% | Population Normal (%) [1]: 100% | Population Pyknosed Nuclei (%) [1]: 11.85% and 12.42% | Population Tubulin-Different-Phenotype (%) [1]: 1.29% and 0% | Total Cell Count [1]: 363 and 153 | Population Apoptotic (%) [2]: 43% and 36.73% | Population Fragmented Nuclei (%) [2]: 6.56% and 13.38% | Population Healthy Nuclei (%) [2]: 60.66% and 52.11% | Population Hoechst High Intensity Objects (%) [2]: 0% and 0.7% | Population Membrane Permeable-Phenotype (%) [2]: 1.62% and 5.41% | Population Mitochondria Different-Phenotype (%) [2]: 0% and 14.86% | Population Mitotic Cells (%) [2]: 57% and 63.27% | Population Normal (%) [2]: 100% and 99.3% | Population Pyknosed Nuclei (%) [2]: 32.79% and 34.51% | Population Tubulin-Different-Phenotype (%) [2]: 2.16% and 2.7% | Total Cell Count [2]: 305 and 143 | Population Apoptotic (%) [3]: 38.27% and 55.56% | Population Fragmented Nuclei (%) [3]: 5.31% and 3.57% | Population Healthy Nuclei (%) [3]: 73.21% and 75% | Population Hoechst High Intensity Objects (%) [3]: 0% | Population Membrane Permeable-Phenotype (%) [3]: 0.72% and 3.17% | Population Mitochondria Different-Phenotype (%) [3]: 0% and 7.94% | Population Mitotic Cells (%) [3]: 61.73% and 44.44% | Population Normal (%) [3]: 100% | Population Pyknosed Nuclei (%) [3]: 21.49% and 21.43% | Population Tubulin-Different-Phenotype (%) [3]: 1.81% and 0% | Total Cell Count [3]: 377 and 168 | Population Apoptotic (%) [4]: 50.29% and 58.51% | Population Fragmented Nuclei (%) [4]: 11.38% and 13.89% | Population Healthy Nuclei (%) [4]: 28.28% and 20.83% | Population Hoechst High Intensity Objects (%) [4]: 0.34% and 1.37% | Population Membrane Permeable-Phenotype (%) [4]: 4.88% and 10% | Population Mitochondria Different-Phenotype (%) [4]: 0% and 10% | Population Mitotic Cells (%) [4]: 49.71% and 41.49% | Population Normal (%) [4]: 99.66% and 98.63% | Population Pyknosed Nuclei (%) [4]: 60.34% and 65.28% | Population Tubulin-Different-Phenotype (%) [4]: 10.98% and 3.33% | Total Cell Count [4]: 291 and 146 | Population Apoptotic (%) [5]: 55.84% and 65.43% | Population Fragmented Nuclei (%) [5]: 5.53% and 3.43% | Population Healthy Nuclei (%) [5]: 57.45% and 50.29% | Population Hoechst High Intensity Objects (%) [5]: 0.24% and 0.57% | Population Membrane Permeable-Phenotype (%) [5]: 4.6% and 11.36% | Population Mitotic Cells (%) [5]: 44.16% and 34.57% | Population Normal (%) [5]: 99.76% and 99.43% | Population Pyknosed Nuclei (%) [5]: 37.02% and 46.29% | Population Tubulin-Different-Phenotype (%) [5]: 11.3% and 13.64% | Total Cell Count [5]: 417 and 176 | Population Apoptotic (%) [6]: 69.51% and 86% | Population Fragmented Nuclei (%) [6]: 9.83% and 10.61% | Population Healthy Nuclei (%) [6]: 14.58% and 13.64% | Population Hoechst High Intensity Objects (%) [6]: 0.34% and 0% | Population Membrane Permeable-Phenotype (%) [6]: 27.91% and 11.11% | Population Mitochondria Different-Phenotype (%) [6]: 0% and 5.56% | Population Mitotic Cells (%) [6]: 30.49% and 14% | Population Normal (%) [6]: 99.66% and 100% | Population Pyknosed Nuclei (%) [6]: 75.59% and 75.76% | Population Tubulin-Different-Phenotype (%) [6]: 58.14% and 50% | Total Cell Count [6]: 296 and 132

CC(C)C[C@H](CO)Nc1nc(S[C@@H](C)c2ccccc2)nc2nc(N)sc12 [AZD-8797]
Population Apoptotic (%) [1]: 83% and 100% | Population Fragmented Nuclei (%) [1]: 20% and 12% | Population Healthy Nuclei (%) [1]: 65% and 82% | Population Hoechst High Intensity Objects (%) [1]: 3% and 0% | Population Membrane Permeable-Phenotype (%) [1]: 5% | Population Mitochondria Different-Phenotype (%) [1]: 1% and 5% | Population Mitotic Cells (%) [1]: 16% and 0% | Population Normal (%) [1]: 96% and 100% | Population Pyknosed Nuclei (%) [1]: 14% and 5% | Population Tubulin-Different-Phenotype (%) [1]: 2% and 3% | Total Cell Count [1]: 177 and 95 | Population Apoptotic (%) [2]: 63% and 78% | Population Fragmented Nuclei (%) [2]: 21% and 9% | Population Healthy Nuclei (%) [2]: 56% and 79% | Population Hoechst High Intensity Objects (%) [2]: 4% and 2% | Population Membrane Permeable-Phenotype (%) [2]: 30% and 10% | Population Mitochondria Different-Phenotype (%) [2]: 12% and 16% | Population Mitotic Cells (%) [2]: 36% and 21% | Population Normal (%) [2]: 95% and 97% | Population Pyknosed Nuclei (%) [2]: 22% and 10% | Total Cell Count [2]: 222 and 135 | Population Apoptotic (%) [3]: 81% and 83% | Population Fragmented Nuclei (%) [3]: 20% and 17% | Population Healthy Nuclei (%) [3]: 68% and 77% | Population Hoechst High Intensity Objects (%) [3]: 1% and 0% | Population Membrane Permeable-Phenotype (%) [3]: 2% and 4% | Population Mitochondria Different-Phenotype (%) [3]: 0% and 2% | Population Mitotic Cells (%) [3]: 18% and 16% | Population Normal (%) [3]: 98% and 100% | Population Pyknosed Nuclei (%) [3]: 10% and 4% | Population Tubulin-Different-Phenotype (%) [3]: 2% and 3% | Total Cell Count [3]: 219 and 121 | Population Apoptotic (%) [4]: 76% and 100% | Population Fragmented Nuclei (%) [4]: 20% and 7% | Population Healthy Nuclei (%) [4]: 58% and 86% | Population Hoechst High Intensity Objects (%) [4]: 3% and 1% | Population Membrane Permeable-Phenotype (%) [4]: 22% and 9% | Population Mitochondria Different-Phenotype (%) [4]: 12% | Population Mitotic Cells (%) [4]: 24% and 0% | Population Normal (%) [4]: 96% and 98% | Population Tubulin-Different-Phenotype (%) [4]: 13% and 6% | Total Cell Count [4]: 245 and 156 | Population Apoptotic (%) [5]: 94% and 100% | Population Fragmented Nuclei (%) [5]: 18% and 15% | Population Healthy Nuclei (%) [5]: 69% and 77% | Population Hoechst High Intensity Objects (%) [5]: 2% | Population Membrane Permeable-Phenotype (%) [5]: 6% and 2% | Population Mitochondria Different-Phenotype (%) [5]: 0% and 2% | Population Mitotic Cells (%) [5]: 5% and 0% | Population Normal (%) [5]: 97% | Population Pyknosed Nuclei (%) [5]: 11% and 6% | Population Tubulin-Different-Phenotype (%) [5]: 2% | Total Cell Count [5]: 352 and 181 | Population Apoptotic (%) [6]: 90% and 96% | Population Fragmented Nuclei (%) [6]: 26% and 12% | Population Healthy Nuclei (%) [6]: 54% and 74% | Population Hoechst High Intensity Objects (%) [6]: 4% and 3% | Population Membrane Permeable-Phenotype (%) [6]: 20% and 11% | Population Mitochondria Different-Phenotype (%) [6]: 10% and 5% | Population Mitotic Cells (%) [6]: 9% and 3% | Population Normal (%) [6]: 95% and 96% | Population Pyknosed Nuclei (%) [6]: 19% and 12% | Population Tubulin-Different-Phenotype (%) [6]: 14% and 4% | Total Cell Count [6]: 296 and 218
